Results filed as inconclusive are left out. Calls of active or inactive are those of the source.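 How the source made its calls: active means compound lowers the viability signal with a fitted half-maximal concentration within ten times the top dose, every run; inconclusive means runs disagree, poor fit, or flat partial inhibition; inactive means the rest.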

Results on 35 compounds are retold here after PubChem BioAssay AID504788 (Broad Institute, 2011).

The subject of test [1] is HMLE_shECad viability, CellTiter-Glo luminescence, 72 h. Briefly: growth inhibition of breast cancer stem-like cells, dose response, cell-based, HMLE_shECad, CellTiter-Glo luminescence, dry powder, set 7 (AID 504788). The method, boiled down: (§1)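 System: HMLE_shECad cells, E-cadherin knockdown, EMT-induced breast cancer stem cell model / Input: 2000 cells/well / Buffer or medium: serum-free CSC screening medium, 37 °C, 5% CO2 / Doses: 100 nL compound pinned into each well / Incubation: ≥4 h settling, then 70–74 h compound exposure, 37 °C / Technique: CellTiter-Glo luminescence, reagent diluted 1:3 in PBS, 12 min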
Background: Cellular ATP, detected with luciferase, serves as a proxy for viable cell number.

Assay in test [2]: as above
The settings on record: HMLE_shECad viability, CellTiter-Glo luminescence, 72 h; at 19.5 µM (top of the series). The method, boiled down: as §1

Consider `Cc1cccc(OCc2ccc(C(=O)Nc3nc(C)cs3)o2)n1`, for which, in test [1], the AC50 is 18.7 µM.
For the compound `c1c[nH]c(-c2ccn[nH]2)c1`, the activity change, negative = inhibition in test [2] was 5% (inactive).
Consider `O=C(COc1ccc(Cl)cc1Cl)NC1=NCCS1`, for which, in test [2], the activity change, negative = inhibition is -3.83% (inactive).
On the same count and under the same terms, under `N#Cc1cccc(/C=C/C(=O)NC2=NCCS2)c1` stands 0.158% (inactive).
For `O=C(COc1c(Cl)cc(Cl)cc1Cl)N/N=C/c1ccc[nH]1`, in test [1], the AC50 is 1.7 µM.
On the same count and under the same terms, under `Cc1csc(NC(=O)c2ccc(COc3ccncc3)o2)n1` stands 20 µM; under `CC(C)c1ccc(/C=C/C(=O)n2ccc(-c3ccc[nH]3)n2)cc1`, 15.6 µM.
For the compound `O=C(c1ccc(COc2ccccc2)o1)n1ccc(-c2ccc[nH]2)n1`, the activity change, negative = inhibition in test [2] was 7.35% (inactive).
As for `Cc1csc(NC(=O)c2cccc(CNc3ncccc3F)c2)n1`, in test [1], the AC50 was 22.9 µM.
For the compound `COc1cc(OC(C)C)ccc1/C=C/C(=O)NC1=NCCS1`, in test [2], the activity change, negative = inhibition was -1.34% (inactive).
Turning to `O=C(/C=C/c1ccc(-c2ccccc2)nc1)NC1=NCCS1`, in test [1], the AC50 was 29 µM.
On the same count and under the same terms, under `COc1cc([C@@H]2c3cc4c(cc3[C@@H](OC3OC5COC(C)OC5C(O)C3O)[C@H]3COC(=O)[C@H]23)OCO4)cc(OC)c1O` (stereo not given in full) stands 2.95 µM.
In the case of `CN(C)C(=N)N=C(N)N`, the activity change, negative = inhibition in test [2] was 6.34% (inactive).
Regarding `CC(C)c1ccc(/C=C/C(=O)N2CC(F)(F)C2)cc1`, the activity change, negative = inhibition in test [2] was -4.76% (inactive).
Turning to `Cc1ccnc(NCc2cccc(C(=O)Nc3nc(C)cs3)c2)c1`, the AC50 in test [1] was 17.7 µM.
Still for that read-out and setting: under `Cc1cccc(OCc2cccc(C(=O)Nc3nc(C)cs3)c2)c1` stands 2.74 µM.
On the same count and under the same terms, under `Cc1csc(NC(=O)c2cccc(COc3ccccc3F)c2)n1` stands 1.93 µM.
On the same count and under the same terms, under `Cc1cccc(NCc2ccc(C(=O)Nc3nc(C)cs3)o2)n1` stands 18 µM.
`O=C(COc1ccc(Cl)cc1Cl)N/N=C/c1ccccc1`: the activity change, negative = inhibition in test [2] is 3.46% (inactive).
`Cc1csc(NC(=O)c2cccc(COc3cccc(Cl)c3)c2)n1`: in test [1], the AC50 was 1.11 µM.
The same measure, in the same setting: in the case of `Cc1csc(NC(=O)c2ccc(COc3cccc(OC(F)(F)F)c3)o2)n1` it was 0.895 µM.
As for `O=C(O)COc1ccc(Cl)cc1Cl`, in test [2], the activity change, negative = inhibition was -2.16% (inactive).
Same read-out and setting: under `O=C(COc1ccc(Cl)cc1Cl)n1ccc(-c2ccc[nH]2)n1` stands 7.33% (inactive).
The same measure, in the same setting: in the case of `CC(C)c1ccc(C#CC(=O)NC2=NCCS2)cc1` it was -4.05% (inactive); in that of `N#Cc1ccccc1/C=C/C(=O)NC1=NCCS1`, -13.1% (inactive).
Consider `Cc1csc(NC(=O)c2ccc(COc3ncccc3F)o2)n1`, for which the AC50 in test [1] is 22.7 µM.
For the compound `Cc1csc(NC(=O)c2ccc(COc3cccnc3)o2)n1`, in test [2], the activity change, negative = inhibition is -5.96% (inactive).
Take `Cc1cccc(NCc2cccc(C(=O)Nc3nc(C)cs3)c2)n1`: the concentration at half-maximal activity (AC50) in test [1] was 21.1 µM.
As to `O=C(c1ccc(COc2ccccc2)o1)N1CC(F)(F)C1`, in test [2], the activity change, negative = inhibition was 1.55% (inactive).
As for `Cc1csc(NC(=O)COc2ccc(Cl)cc2Cl)n1`, in test [1], the AC50 is 28.9 µM.
Regarding `COc1cccc2c1C(=O)c1c(O)c3c(c(O)c1C2=O)C[C@@](O)(C(=O)CO)C[C@@H]3OC1C[C@H](N)[C@H](O)[C@H](C)O1` (stereo not given in full), in test [1], the AC50 was 0.053 µM.
In the case of `Cc1csc(NC(=O)c2cccc(COc3cccc(F)c3)c2)n1`, the AC50 in test [1] is 0.705 µM.
Take `CCc1ccc(/C=C/C(=O)NC2=NCCS2)cn1`: the activity change, negative = inhibition in test [2] was 1.08% (inactive).
Turning to `COc1cc(C(C)C)ccc1/C=C/C(=O)NC1=NCCS1`, the AC50 in test [1] was 30.6 µM.
As to `Cc1cccc(/C=C/C(=O)NC2=NCCS2)c1`, the activity change, negative = inhibition in test [2] was 6.76% (inactive).

Broadly, the AC50 is the concentration giving half of the maximal activity seen.
